Experimental data: the EternaBench riboswitch data

System: MS2 coat protein
Assay: apparent Kd, MS2 coat protein; higher = weaker binding; RNA-MaP array; FMN 200 µM where present
In short: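 Binding was read on Illumina sequencing-chip clusters where stalled E. coli RNA polymerase had transcribed each design. A titration of SNAP-549-labelled MS2 coat protein began at 0.7 or 1.5 nM and doubled to 3 µM, once without ligand and once with constant ligand, in 100 mM Tris-HCl pH 7.5, 80 mM KCl, 4 mM MgCl2, BSA, DTT, yeast tRNA and Tween-20. The apparent Kd is the median of filtered per-cluster binding-curve fits, based on green signal normalised to red-channel RNA signal and control-cluster median Fmax.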

[1] = designed as: OFF switch for flavin mononucleotide, no ligand
[2] = ligand present: flavin mononucleotide, designed as: OFF switch for flavin mononucleotide
[3] = designed as: ON switch for flavin mononucleotide, no ligand
[4] = ligand present: flavin mononucleotide, designed as: ON switch for flavin mononucleotide

Sequence	apparent Kd [1] [µM]	apparent Kd [2] [µM]	apparent Kd [3] [µM]	apparent Kd [4] [µM]
GGCUAGUCAGGAUAUACGAACAUGUCAAAAGACGUGAAGGGACAUGAGGAUCACCCAUGUAGAAGGGACUAGCG	0.0295	0.141		
UUUUAUAAUACCUCAUGUACAUGAGGAUCACCCAUGUUAACUAAGGAUAUAUAUAAAUUAAUAAUGUAGAAGGUAGUAAUAUUU	0.0165	0.0143		
UUGUAGUACGUAGGAUAUCAAUGAGGAUCACCCUGAGAAGGACGUGAGGACAUGAGGAUCACCCAUGUGGAUCACCCAUGUCAU	0.191	0.145		
GCCAACUUAUGAGGAUAUGGCACCUUAUUGGUGCCAGAAGGCAUGUCAAUUGACAUGAGGAUCACCCAUGUAUUAUAGUUGGCA			0.7	0.108
CACGUCCACACAGGAUAUGCUGGACUUUGUCCAGCAGAAGGGUGAAAACAUGAGGAUCACCCAUGUAGGACGUGUAUAUUUAAU			0.488	0.043
UGCCUGAGUCGAGGAUAUUAUGGAUCCUCUAAUACAUGAGGAUCACCCAUGUAAUUAAUUAUACAUGAGAAGGUGACUCAGGCU			0.529	0.488
GUAGCACAAGUUAACAUGAGGAUCACCCAUGUCAGAAGACAUGAGGAUAUGGAUGUGAAGAUAAUCCAGAAGGCAUAAUGCUAA			0.774	0.131
UUGCCUCAGAACAUGAGGAUCACCCAUGUGCUGCGGGCAACGUAGGAUAUGAUGGUGCAACACCAUCAGAAGGAUGAUGGUACC			0.00562	0.00545
UCCUUCUGUUGAGGAUAUGUAAGACAGCGGCUGCUAUUACGGCACGCUGAUACAGAAGGCAACAUGAGGAUCACCCAUGUUCAA	0.0241	0.189		
GGACGUCUCAUUUACAUGAGGAUCACCCAUGUCGAUAGACAUGAGGAUAUGGAUCCGAAUCGGAUCCAGAAGGCAUGGACGUCC			1.13	0.0634
AAGUAGAUCCGAGGAUAUACAAGCCGGAAACGGUACAUGAGGAUCACCCAUGUAGAAGGCGGAUCUACAGGUACUAAAGUACCA	0.00553	0.00917		
CUCCCGAUCACAGGAUAUGCACAUACAAUUAAGGCAGAAGGGUGAUAGUCGGCCGGACAUGAGGAUCACCCAUGUGCAAGGAUA			0.285	0.0852
UUUUCAUCAUCAGGAUAUUAACGUGGGCUACUUUAAGAAGGGAUAGUGGGAGAGGAUGUGAAACAUGAGGAUCACCCAUGUUGU			0.0142	0.01
AUUAUACAUGAGGAUCACCCAUGUAAUUAAUUAAUUAAGAUCAAGGAUAUCAGCUCGUUUAGAGCUGAGAAGGUGAUCACAUGU			0.356	0.295
GUAUAUAGUGUGAGGAUAUGCUGGUCCUUGGAUCAGCAGAAGGCACAUGAGGAUCACCCAUGUAGUUAAAUAUA	0.0344	0.082		
GGACAUUUACAGAAGGGCAAGCUCGAAAGAGGAGAAAGAGAACGAGCUUGCAGGAUAUGUUGAACAUGAGGAUCACCCAUGUCU			0.00975	0.00769
AGGAGUAAAGGGAAUAACAUGAGGAUCACCCAUGUAUGGGAGAGAAGGCAUAUCGGAGGACGAUAUGAGGAUAUUUAAACUUUA			0.106	0.0205
AUCAUGUCAGGAUAUAUGACAUGGCUCUUCGGAGCAAGCUCAUAGAAGGGACAUGAGGAUCACCCAUGUAGAGC	0.0227	0.0305		

Sequence	apparent Kd [1] [µM]	apparent Kd [2] [µM]	apparent Kd [3] [µM]	apparent Kd [4] [µM]
AUCGGCUCGUCAGGAUAUACGUCACUGCGUCAGCAGUGUGGUAAGAUCACAUGAGGAUCACCCAUGUAGAAGGGACGAGCUGAU	0.0136	0.268		
CGUAGGAUGCAGAAGGCAUGAACAUGAGGAUCACCCAUGUCAAAAGACAUGAGGAUAUGCAUCCUACGAAAAGUGCGAAAGCAC			0.0175	0.0056
CGAGGACAUGAGGAUCACCCAUGUAGCUACAAAACGCAGCGACAGGAUAUCCUCUGGUUCCCAUAGGAGAAGGGUCAAACCUUG			0.0295	0.0473
AAGAAGGACGCAGGAUAUCCAGGACCUCCCGCAGGAGAAGGGCGAGACAUGAGGAUCACCCAUACAUGAGGAUCACCCAUGUAG	0.0173	0.0185		
AAAAGACAUGAGGAUCACCCAUGUAAAGACGUAGGAGGAUAUGUCUUGAAAAAAGACUUGACAGAAGGCCUGUGUC			0.0264	0.019
AAGCUGGUAGGAUAUGCUAGGGCGAUUAAUACGCCGAUAGUACAUGAGGAUCACCCAUGUAGAAGGGCCAGAAA	0.0236	0.0178		
GUUUAGUGAGGAUAUGUGGCUUCGAUCGUGAGAUCGAGGCUACAGAAGGCACAUGAGGAUCACCCAUGUUCCUG	0.016	0.0643		
GUGUCGUCAGGAUAUCCUACAUAACUAUCGUUGUUACCAUUGGAGAAGGGACAUGAGGAUCACCCAUGUUUUCC	0.0193	0.0197		
GGUGCGUUUGUGAGGAUAUGCUGGUCCUUGGAUCAGCAGAAGGCACAUGAGGAUCACCCAUGUGGUGUCGUUCC	0.181	0.143		
UAGUAUAAGGGCAUUAAACAUGAGGAUCACCCAUGUACGAUAGAGGAUAUGCAUUUCAGUUGAGAGUAGAAGGUUAGAGAAGGG	0.0445	0.0463		
AAACAUGUCCGAGGAUAUCUGGAAACAUUUCCAAGAGAAGGCGGACAUGAGGAUCACCCAUGUCUCUCCUCAUCAAAUCCAAGA	0.008	0.0774		
AAAGGUGAUUCAGGAUAUGUGUAGGAGGGCGGCGCAGAAGGGAAUCUAGCCCGACGUCAUACAUGAGGAUCACCCAUGUAUGCC			0.0287	0.0185
AGUUGGCGAGGAUAUACAUGAGGAUCACCCAUGUGAGAGAUACUAGUGAGGUCGAUUGGUAGAAGGCGCUGACA	0.132	0.106		
UUAUUAGCAGGAUAUAUCCAGGAUUACAUGAGGAUCACCCAUGUGACCGCUUGAGAUUCUAUAGAAGGGCUUUAUU	0.0296	0.0298		
AGGAGACAUGAGGAUCACCCAUGUGAGAAGAGGCGAGGAUAUCGAAAAAAAAAAAAAAAACGAGAAGGCGCGAGAA			0.071	0.0393
CCUUUGAAGAUCCAAAAUUUCGACAUGAGGAUCACCCAUGUGCAGGAUAUCGUGCCAGUGAUGUACGAGAAGGGCAGACUCUGC	0.132	0.158		
UUCGGCGCACAGAAGGAUCGGUACAUGAGGAUCACCCAUGUAAGCAAAGAUAGGAUAUGUGGAGCUUACAGGGAAAAUGAACAA			0.0932	0.019
GGUCCAUUAUGAGGAUAUGGCACCUUAUUGGUGCCAGAAGGCAUGUCUAUAGACAUGAGGAUCACCCAUGUAUUAAUUUGGACC			0.36	0.0414
